{"source": "ChEMBL document CHEMBL4480410", "about": "“Targeting the MKK7-JNK (Mitogen-Activated Protein Kinase Kinase 7-c-Jun N-Terminal Kinase) Pathway with Covalent Inhibitors” (J Med Chem, 2019)", "key": {"[1]": {"assay": "Protein binding in human plasma at 5 uM after 6 hrs by LC/MS analysis", "assay_type": "ADME, cell-free", "settings": "read-out: PPB (converted)", "how_it_was_run": "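Equilibrium dialysis of plasma with compound at 5 µM, 6 h at 37 °C; final compound concentrations determined by LC/MS to give percent bound.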"}, "in vitro [2]": {"assay": "in vitro", "settings": "mouse, liver microsomes"}, "[3]": {"molecular_target": "T1, Tyrosine-protein kinase JAK3 (Homo sapiens) (UniProt P52333)", "T1 sequence (whole entry)": "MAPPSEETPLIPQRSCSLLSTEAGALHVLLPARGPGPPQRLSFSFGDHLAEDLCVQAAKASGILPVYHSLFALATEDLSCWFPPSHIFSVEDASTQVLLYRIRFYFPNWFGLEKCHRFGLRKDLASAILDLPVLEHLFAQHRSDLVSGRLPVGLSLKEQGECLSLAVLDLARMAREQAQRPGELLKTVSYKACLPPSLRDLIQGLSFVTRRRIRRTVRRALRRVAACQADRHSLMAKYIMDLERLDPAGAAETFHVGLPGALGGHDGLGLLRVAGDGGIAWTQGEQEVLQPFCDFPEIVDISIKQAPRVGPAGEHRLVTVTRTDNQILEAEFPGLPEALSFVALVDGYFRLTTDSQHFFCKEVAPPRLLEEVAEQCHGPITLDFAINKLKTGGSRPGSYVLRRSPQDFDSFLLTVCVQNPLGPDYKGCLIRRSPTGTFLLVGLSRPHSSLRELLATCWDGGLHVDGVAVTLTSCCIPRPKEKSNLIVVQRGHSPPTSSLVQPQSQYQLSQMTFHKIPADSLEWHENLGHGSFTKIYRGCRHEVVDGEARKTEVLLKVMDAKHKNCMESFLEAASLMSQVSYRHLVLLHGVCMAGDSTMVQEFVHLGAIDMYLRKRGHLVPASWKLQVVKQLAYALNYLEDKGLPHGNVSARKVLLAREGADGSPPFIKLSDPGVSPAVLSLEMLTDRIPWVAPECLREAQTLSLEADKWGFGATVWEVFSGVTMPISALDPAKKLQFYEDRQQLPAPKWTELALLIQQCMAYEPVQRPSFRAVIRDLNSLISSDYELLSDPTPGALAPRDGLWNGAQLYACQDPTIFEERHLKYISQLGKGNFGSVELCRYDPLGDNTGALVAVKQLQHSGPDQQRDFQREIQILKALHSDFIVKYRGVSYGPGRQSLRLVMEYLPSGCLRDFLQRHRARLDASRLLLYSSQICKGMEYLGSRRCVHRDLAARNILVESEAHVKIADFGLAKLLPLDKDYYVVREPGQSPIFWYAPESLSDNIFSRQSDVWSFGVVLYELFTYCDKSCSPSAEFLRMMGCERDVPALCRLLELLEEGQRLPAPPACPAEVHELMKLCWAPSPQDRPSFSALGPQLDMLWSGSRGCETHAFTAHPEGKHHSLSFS", "assay": "Inhibition of JAK3 (unknown origin) at 1 uM by proQinase-based assay relative to control"}, "[4]": {"assay": "Apparent permeability across apical to basolateral side in MDCK2-MDR1 cells at 10 uM after 2 hrs by transwell membrane based assay", "assay_type": "ADME, cell-based, Canis lupus familiaris", "settings": "dog, MDCK-MDR1", "how_it_was_run": "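Compound at 10 µM in HBSS added to apical or basolateral side of MDCKII-MDR1 monolayer, 2 h at 37 °C. Both sides quantified by LC-MS/MS; Papp A–B or B–A from receiver concentration and volume, time, membrane area and initial donor concentration.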"}, "in vitro [5]": {"assay": "in vitro", "settings": "human, liver microsomes"}, "[6]": {"molecular_target": "T2, Dual specificity mitogen-activated protein kinase kinase 7 (Mus musculus) (UniProt Q8CE90)", "T2 sequence (whole entry)": "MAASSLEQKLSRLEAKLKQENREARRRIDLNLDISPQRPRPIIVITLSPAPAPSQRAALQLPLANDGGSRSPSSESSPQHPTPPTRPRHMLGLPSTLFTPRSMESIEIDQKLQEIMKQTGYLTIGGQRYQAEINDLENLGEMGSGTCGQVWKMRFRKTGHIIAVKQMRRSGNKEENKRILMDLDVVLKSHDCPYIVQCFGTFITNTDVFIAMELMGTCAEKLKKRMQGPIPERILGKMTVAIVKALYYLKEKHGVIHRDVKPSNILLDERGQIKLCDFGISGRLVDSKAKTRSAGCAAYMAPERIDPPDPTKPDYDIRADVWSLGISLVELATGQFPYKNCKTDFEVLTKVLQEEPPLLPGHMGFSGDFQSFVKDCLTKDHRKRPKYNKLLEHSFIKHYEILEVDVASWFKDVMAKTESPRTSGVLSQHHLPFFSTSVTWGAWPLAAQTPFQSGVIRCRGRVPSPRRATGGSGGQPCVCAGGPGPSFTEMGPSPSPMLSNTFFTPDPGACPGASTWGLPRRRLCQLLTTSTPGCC", "assay": "Inhibition of MKK7 in mouse DRG cells assessed as reduction in cJUN phosphorylation at 1 uM after 2 hrs by Western blot analysis", "assay_type": "cell-based", "how_it_was_run": "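Dissociated DRG neurons plated on laminin for 3 h, medium replaced, compound added for a further 2 h. Neurons lysed in RIPA buffer with phosphatase inhibitors. Western blots probed for phospho-cJun, cJun, phospho-JNK and JNK.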"}, "[7]": {"molecular_target": "T3, Tyrosine-protein kinase ITK/TSK (Homo sapiens) (UniProt Q08881)", "T3 sequence (whole entry)": "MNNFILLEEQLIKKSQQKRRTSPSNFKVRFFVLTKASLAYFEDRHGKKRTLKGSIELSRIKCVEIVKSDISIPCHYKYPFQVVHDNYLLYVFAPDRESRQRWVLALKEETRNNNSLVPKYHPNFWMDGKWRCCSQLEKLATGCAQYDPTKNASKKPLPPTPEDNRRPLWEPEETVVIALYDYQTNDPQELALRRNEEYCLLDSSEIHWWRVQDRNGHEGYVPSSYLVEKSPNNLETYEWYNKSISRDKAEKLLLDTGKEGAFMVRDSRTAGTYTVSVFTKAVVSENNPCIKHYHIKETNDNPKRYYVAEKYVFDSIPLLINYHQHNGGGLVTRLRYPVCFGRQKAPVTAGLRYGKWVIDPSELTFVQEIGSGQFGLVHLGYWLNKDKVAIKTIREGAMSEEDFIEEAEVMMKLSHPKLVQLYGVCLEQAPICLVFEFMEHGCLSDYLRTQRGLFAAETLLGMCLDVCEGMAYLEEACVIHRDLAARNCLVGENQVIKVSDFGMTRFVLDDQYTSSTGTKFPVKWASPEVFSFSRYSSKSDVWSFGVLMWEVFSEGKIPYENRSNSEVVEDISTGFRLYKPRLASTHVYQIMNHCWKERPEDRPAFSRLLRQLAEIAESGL", "assay": "Inhibition of ITK (unknown origin) at 1 uM by proQinase-based assay relative to control"}, "[8]": {"molecular_target": "Tyrosine-protein kinase BTK (Homo sapiens) (UniProt Q06187)", "sequence (Q06187 whole entry)": "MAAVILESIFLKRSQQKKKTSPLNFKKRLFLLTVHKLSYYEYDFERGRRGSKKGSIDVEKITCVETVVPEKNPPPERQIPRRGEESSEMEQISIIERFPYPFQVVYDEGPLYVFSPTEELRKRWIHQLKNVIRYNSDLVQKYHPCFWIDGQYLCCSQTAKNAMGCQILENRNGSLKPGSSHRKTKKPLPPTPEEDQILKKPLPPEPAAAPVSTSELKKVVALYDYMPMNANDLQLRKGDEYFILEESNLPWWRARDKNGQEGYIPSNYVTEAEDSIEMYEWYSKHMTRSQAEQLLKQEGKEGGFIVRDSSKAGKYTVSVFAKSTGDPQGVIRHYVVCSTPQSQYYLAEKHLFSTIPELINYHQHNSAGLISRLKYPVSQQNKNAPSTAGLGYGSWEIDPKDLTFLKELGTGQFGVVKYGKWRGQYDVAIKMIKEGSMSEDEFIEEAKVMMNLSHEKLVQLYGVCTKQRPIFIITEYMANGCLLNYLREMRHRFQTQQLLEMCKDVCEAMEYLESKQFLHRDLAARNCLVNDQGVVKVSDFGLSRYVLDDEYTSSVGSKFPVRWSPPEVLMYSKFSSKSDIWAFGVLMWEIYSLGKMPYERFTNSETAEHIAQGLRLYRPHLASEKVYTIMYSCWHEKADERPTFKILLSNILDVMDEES", "assay": "Inhibition of BTK (unknown origin) at 1 uM by proQinase-based assay relative to control"}}, "note": "The source made the active and inactive calls. The calls are words filed in the database; no cut-off is given here.", "data": [{"smiles": "C=CC(=O)N1CCC[C@@H](n2nc(-c3cn(-c4ccc(C(C)=O)cc4)nn3)c3c(N)ncnc32)C1", "values": [{"measurement": "fraction unbound at 6 h, 5 µM", "setting": "[1]", "value": 0.04}, {"measurement": "microsomal CLint at 1 h, 3 µM", "setting": "in vitro [2]", "value": 124, "unit": "µL/min/mg"}, {"measurement": "inhibition", "setting": "[3]", "value": "> 50", "unit": "%"}, {"measurement": "Papp A→B at 2 h, 10 µM", "setting": "[4]", "value": 9, "unit": "×10⁻⁶ cm/s"}, {"measurement": "microsomal CLint at 1 h, 3 µM", "setting": "in vitro [5]", "value": 154, "unit": "µL/min/mg"}, {"measurement": "inhibition", "setting": "[6]", "value": "Active"}, {"measurement": "inhibition", "setting": "[7]", "value": "> 50", "unit": "%"}, {"measurement": "inhibition", "setting": "[8]", "value": "> 50", "unit": "%"}]}]}
